In data set [1] the test system is Mus musculus. Nature of the data set: Antidepressant activity in kunming mouse assessed as increase in 5-HT level in hippocampus at 160 mg/kg, po measured after 14 days by HPLC-ECD analysis. Format: functional, organism-based. Conditions: time 14.0 day. In outline:
(§1)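 Male Kunming mice dosed orally with vehicle or 160 mg kg−1 for 14 days, then killed by cervical dislocation. Brain regions dissected on ice, homogenized in 0.2 M perchloric acid with 0.1 mM EDTA and spun at 4 °C for 20 min. Supernatant analysed by HPLC-ECD at +0.50 V, mobile phase pH 3.0. Amounts given in ng g−1 as mean ± SEM, n = 12.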

The subject of data set [2] is Mus musculus. In words: Antidepressant activity in kunming mouse assessed as decrease in 5-HIAA level in striatum at 160 mg/kg, po measured after 14 days by HPLC-ECD analysis. Format: functional, organism-based. Conditions: time 14.0 day. In outline: as §1
Data set [3] concerns Mus musculus. Nature of the data set: Antidepressant activity in Kunming mouse assessed as decrease in immobility time at 160 mg/kg, po administered two times at 1 hrs and 24 hrs and measured at last 4 mins of 6 mins test by forced swim test relative to fluoxetine. On the set-up: scale not given: the % may be the effect or the level left. As to conditions: time 1444 min, 24.07 h. It counts as functional. A digest of the protocol:
(§2)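 Male Kunming mice, 15–18 g, housed six per cage at 22 ± 1 °C on a 12 h light/dark cycle. Oral dosing 24 h and 1 h before the test. Each mouse placed in a cylinder (25 cm high, 15 cm diameter) holding 10 cm of water at 25 ± 1 °C and made to swim 6 min; immobility over the last 4 min scored by video tracking.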

The subject of data set [4] is Mus musculus. In words: Antidepressant activity in kunming mouse assessed as decrease in DOPAC level in striatum at 160 mg/kg, po measured after 14 days by HPLC-ECD analysis. As to conditions: time 14.0 day. Format: functional, organism-based. A digest of the protocol:
as §1

Data set [5] relates to HEK293T. Nature of the data set: Agonist activity at human MT1 N162A mutant receptor transfected in HEK293T cells co-transfected with tet-inducible luciferase reporter plasmid, pCDNA3.1(+)-CMV-betaArrestin2-tev plasmid and TANGO plasmid assessed as shift in concentration response curve incubated for 24 hrs by TANGO-GPCR assay based luminescence plate reader analysis relative to agomelatine. It counts as cell-based. Conditions: filed as agonist. A digest of the protocol: (§3)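 293T cells transiently transfected with tet-inducible luciferase reporter, pCDNA3.1(+)-CMV-bArrestin2-tev and TANGO receptor plasmids (wild-type or point mutant). Next day plated at 20 000 cells/well on poly-L-lysine; drug added day 3. Day 4, Bright-Glo added, 20 min, then luminescence read. Concentration–response curves fitted; data mean ± SD.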
On the technique in general: In a reporter assay the amount or activity of a reporter protein is the signal.

A short description of data set [6]: Half-life in Kunming mouse at 80 mg/kg, po administered as single dose and measured upto 24 hrs. Conditions: in vivo. It counts as ADME, organism-based.
Data set [7] deals with Mus musculus. In words: Antidepressant activity in Kunming mouse assessed as decrease in immobility time at 80 mg/kg, po administered two times at 1 hrs and 24 hrs and measured at last 4 mins of 6 mins test by forced swim test relative to fluoxetine. It counts as functional. The arrangement: scale not given: the % may be the effect or the level left. Conditions: time 1444 min, 24.07 h. In outline:
as §2

Data set [8] can be described thus: Cmax in Kunming mouse at 80 mg/kg, po administered as single dose and measured upto 24 hrs. As to conditions: in vivo. The arrangement: time < 24 hrs, dose 80 mg/kg, route po. It counts as ADME, organism-based.
Data set [9] deals with Mus musculus. In words: Antidepressant activity in kunming mouse assessed as increase in dopamine level in striatum at 160 mg/kg, po measured after 14 days by HPLC-ECD analysis. Conditions: time 14.0 day. Format: functional, organism-based. In outline: as §1
For data set [10], the system named is Mus musculus. Nature of the data set: Antidepressant activity in Kunming mouse assessed as decrease in immobility time at 10 to 160 mg/kg, po administered two times at 1 hrs and 24 hrs and measured at last 4 mins of 6 mins test by forced swim test. As to conditions: dose 10-160 mg/kg, time 1444.0 min. Format: functional, organism-based. A digest of the protocol:
as §2

For data set [11], the target named is T1, Melatonin receptor type 1A (Homo sapiens, UniProt P48039). In words: Agonist activity at human MT1 receptor transfected in HEK293T cells co-transfected with tet-inducible luciferase reporter plasmid, pCDNA3.1(+)-CMV-betaArrestin2-tev plasmid and TANGO plasmid assessed as tango arrestin recruitment by measuring maximum activity incubated for 24 hrs by TANGO-GPCR assay based luminescence plate reader analysis relative to agomelatine. It counts as functional, cell-based. Conditions: filed as agonist. In outline:
(§4)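 Tango arrestin recruitment: 293T cells transiently transfected with a tet-inducible luciferase reporter, CMV-βArrestin2-TEV and TANGO receptor plasmids. On day 2, replated at 20 000 cells per well on poly-L-lysine. Drug added on day 3. On day 4, luciferase reagent added for 20 min and luminescence counted. Curves fitted; data given as mean ± SD.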

In data set [12] the test system is Mus musculus. In words: Antidepressant activity in kunming mouse assessed as decrease in 5-HIAA level in hypothalamus at 160 mg/kg, po measured after 14 days by HPLC-ECD analysis. Conditions: time 14.0 day. Format: functional, organism-based. A digest of the protocol:
as §1

In data set [13] the target is T1, Melatonin receptor type 1A. Nature of the data set: Agonist activity at human MT1 receptor transfected in HEK293T cells co-transfected with tet-inducible luciferase reporter plasmid, pCDNA3.1(+)-CMV-betaArrestin2-tev plasmid and TANGO plasmid assessed as tango arrestin recruitment by measuring maximum activity incubated for 24 hrs by TANGO-GPCR assay based luminescence plate reader analysis relative to 2-phenylmelatonin. As to conditions: filed as agonist. It counts as functional, cell-based. In outline:
as §4

Data set [14] can be described thus: AUC (0 to 24 hrs) in Kunming mouse at 80 mg/kg, po administered as single dose and measured upto 24 hrs. It counts as ADME, organism-based. The arrangement: time < 24 hrs, dose 80 mg/kg, route po. Conditions: in vivo.
Data set [15] can be described thus: Clearance in Kunming mouse at 80 mg/kg, po administered as single dose and measured upto 24 hrs. It counts as ADME, organism-based. Conditions: in vivo.
A short description of data set [16]: Subacute toxicity in Kunming mouse assessed as effect on lung structure at 240 mg/kg, po administered for 14 days. It counts as organism-based. Conditions: in vivo, 336 h, time 14 day. In outline:
(§5)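 Subacute oral study following OECD 425. Animals randomised into two groups of six. Vehicle control received 0.5% CMC-Na orally for 14 consecutive days; the treated group received 240 mg kg−1 body weight orally for 14 consecutive days.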

For data set [17], the system named is HEK293T. In words: Agonist activity at human MT1 Q181A mutant receptor transfected in HEK293T cells co-transfected with tet-inducible luciferase reporter plasmid, pCDNA3.1(+)-CMV-betaArrestin2-tev plasmid and TANGO plasmid assessed as shift in concentration response curve incubated for 24 hrs by TANGO-GPCR assay based luminescence plate reader analysis relative to agomelatine. Conditions: filed as agonist. It counts as cell-based. In outline:
as §3

Data set [18] has as its system Mus musculus. Nature of the data set: Antidepressant activity in Kunming mouse assessed as decrease in immobility time at 40 mg/kg, po and measured after 14 days by forced swim test relative to control. As to conditions: time 14 day. Format: functional. The arrangement: scale not given: the % may be the effect or the level left. In outline: (§6)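 Male Kunming mice, 15–18 g, given the test compound orally for 14 days. Forced swim then done in a cylinder 25 cm high and 15 cm in diameter, water 10 cm deep at 25 ± 1 °C. Swim lasted 6 min and immobility over the final 4 min was video-scored against the vehicle group.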

Data set [19] concerns Mus musculus. In words: Antidepressant activity in Kunming mouse assessed as decrease in immobility time at 160 mg/kg, po and measured after 14 days by forced swim test relative to control. It counts as functional. The arrangement: scale not given: the % may be the effect or the level left. Conditions: time 14 day. A digest of the protocol:
as §6

Data set [20] in a line: Subacute toxicity in Kunming mouse assessed as effect on spleen structure at 240 mg/kg, po administered for 14 days. As to conditions: in vivo, 336 h, time 14 day. Format: organism-based. A digest of the protocol:
as §5

Data set [21] can be described thus: Subacute toxicity in Kunming mouse assessed as effect on kidney structure at 240 mg/kg, po administered for 14 days. Conditions: in vivo, 336 h, time 14 day. It counts as organism-based. A digest of the protocol: as §5
Data set [22] addresses T1, Melatonin receptor type 1A. In words: Agonist activity at human MT1 receptor transfected in HEK293T cells co-transfected with tet-inducible luciferase reporter plasmid, pCDNA3.1(+)-CMV-betaArrestin2-tev plasmid and TANGO plasmid assessed as tango arrestin recruitment incubated for 24 hrs by TANGO-GPCR assay based luminescence plate reader analysis. Format: functional, cell-based.

Data set [23] deals with Mus musculus. In words: Antidepressant activity in kunming mouse assessed as increase in dopamine level in thalamus at 160 mg/kg, po measured after 14 days by HPLC-ECD analysis. Format: functional, organism-based. As to conditions: time 14.0 day. In outline: as §1

Experimental findings from ChEMBL document CHEMBL5108087, “Synthesis and biological evaluation of paeoveitol D derivatives as new melatonin receptor agonists with antidepressant activities” (RSC Med Chem, 2022) are described below.

The half-life is the time needed for the level to fall by half in the phase considered. As usually defined, the Cmax is the maximum level reached in the sampled fluid or tissue. One may read the Emax as the size of the effect at its maximum, as opposed to the concentration needed. The AUC is the area under the concentration-time curve, a measure of exposure. By CL/F is commonly meant the apparent clearance, not corrected for the fraction that reaches the circulation. A word on the EC50: it is the concentration that produces a half-maximal response.

The source made the active and inactive calls.

T1 sequence (P48039 whole entry): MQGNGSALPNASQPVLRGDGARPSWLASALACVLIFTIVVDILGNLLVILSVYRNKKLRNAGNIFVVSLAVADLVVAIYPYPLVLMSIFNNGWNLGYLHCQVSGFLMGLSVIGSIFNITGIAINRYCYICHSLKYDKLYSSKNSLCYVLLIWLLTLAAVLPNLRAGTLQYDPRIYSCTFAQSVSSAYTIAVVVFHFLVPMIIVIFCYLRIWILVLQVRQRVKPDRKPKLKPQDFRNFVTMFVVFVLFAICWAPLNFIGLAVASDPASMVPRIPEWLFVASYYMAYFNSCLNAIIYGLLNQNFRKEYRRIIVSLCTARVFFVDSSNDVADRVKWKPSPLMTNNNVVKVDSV

As to `COc1cc2c(CN3CCN(C)CC3)coc2cc1C`, the outcome in the data set with Mus musculus [1], with Mus musculus [2], in the data set with Mus musculus [4], in the data set on HEK293T [5], in the data set on Mus musculus [9] and in the data set on Mus musculus [10] was Active. Besides, the outcome in the data set with Mus musculus [12], with HEK293T [17] and with Mus musculus [23] was Active. For the same molecule, the Activity is 29% with Mus musculus [3]; 26% in the data set with Mus musculus [7]; “Non-Toxic” in [16]; 26% with Mus musculus [18]; 28% with Mus musculus [19]; “Non-Toxic” in [20]. For the same molecule, the Activity entry in data set [21] was “Non-Toxic”. This molecule also showed a half-life in data set [6] of 5.47 h. The Cmax in data set [8] came to 1.34 µg/mL. In addition, the Emax in [11] worked out at 57%; in [13] it was 46%. The molecule further had an AUC in [14] of 5.4 µg·h/mL. For the same molecule, in data set [15], the apparent clearance (CL/F) is 237 mL/min. Besides, the EC50 in [22] worked out at 21 µM.
